Key:
Rattus norvegicus [1] = test: Compound was evaluated for the hypolipidemic activity at 20 mg/kg per day orally for 14 days on phospholipids content in rat VLDL; type: functional; details: route oral
Summary of the method: (§1)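 Male Sprague–Dawley rats (~300 g) were dosed orally each day. Blood was drawn from the abdominal vein. Lipoprotein fractions (chylomicron, VLDL, LDL, HDL) were separated by the Hatch–Lees and Havel methods. Each fraction was assayed for cholesterol, triglyceride (enzymatic kit), neutral lipids, phospholipids and Lowry protein. Values are % of 1% CMC vehicle control, N = 6.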

[2] = target: T1, ATP-citrate synthase (Mus musculus) (UniProt Q91V92); test: In Vitro evaluation for the CF1 liver enzyme activity on ATP-Citrate Lyase exchange at concentration 200 uM
T1 sequence (whole entry): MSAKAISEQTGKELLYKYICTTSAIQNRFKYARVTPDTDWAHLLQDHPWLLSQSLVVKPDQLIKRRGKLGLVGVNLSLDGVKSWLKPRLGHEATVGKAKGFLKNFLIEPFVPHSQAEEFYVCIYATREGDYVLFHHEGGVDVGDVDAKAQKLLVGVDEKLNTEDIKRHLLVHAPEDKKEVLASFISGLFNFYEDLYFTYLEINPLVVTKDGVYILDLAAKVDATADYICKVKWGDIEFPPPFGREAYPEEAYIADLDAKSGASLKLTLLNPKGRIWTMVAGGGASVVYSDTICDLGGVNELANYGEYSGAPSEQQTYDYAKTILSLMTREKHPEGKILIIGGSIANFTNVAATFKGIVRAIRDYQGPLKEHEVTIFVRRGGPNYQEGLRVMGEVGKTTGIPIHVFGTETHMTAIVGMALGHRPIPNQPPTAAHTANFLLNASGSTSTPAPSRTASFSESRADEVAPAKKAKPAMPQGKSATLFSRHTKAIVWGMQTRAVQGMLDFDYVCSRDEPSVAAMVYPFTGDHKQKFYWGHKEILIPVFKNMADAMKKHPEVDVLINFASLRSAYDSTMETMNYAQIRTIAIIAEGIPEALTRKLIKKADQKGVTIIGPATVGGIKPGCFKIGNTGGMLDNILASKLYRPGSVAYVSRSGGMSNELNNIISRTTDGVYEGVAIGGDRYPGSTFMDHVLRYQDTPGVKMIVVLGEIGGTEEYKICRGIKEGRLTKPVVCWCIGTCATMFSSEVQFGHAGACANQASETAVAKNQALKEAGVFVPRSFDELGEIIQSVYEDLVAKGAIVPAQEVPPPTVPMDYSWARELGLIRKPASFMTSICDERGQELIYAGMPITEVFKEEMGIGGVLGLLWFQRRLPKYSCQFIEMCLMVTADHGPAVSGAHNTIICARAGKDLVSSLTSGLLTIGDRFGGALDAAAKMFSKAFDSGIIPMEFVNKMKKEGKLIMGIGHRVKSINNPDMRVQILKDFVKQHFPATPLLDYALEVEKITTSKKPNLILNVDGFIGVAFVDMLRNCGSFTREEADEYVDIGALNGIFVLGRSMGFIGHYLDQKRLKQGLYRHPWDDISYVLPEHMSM
Summary of the method: (§2)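 Liver was taken from CF1 male mice and made into 10% homogenates, which were incubated with test compound at 50, 100 or 200 µM. Each enzyme was assayed by its literature method, and protein was measured by Lowry. N = 6. Activity is expressed as % of untreated control ± SD.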

Rattus norvegicus [3] = test: Compound was evaluated for the hypolipidemic activity in Sprague-Dawley rats at a dose of 20 mg/kg orally for Serum cholesterol at 9th day; type: functional; details: route oral
Summary of the method: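 Sprague–Dawley male rats (~350 g) received 20 mg/kg per day orally, with 1% CMC as the vehicle control; N = 6. Tail-vein blood was taken between 8:00 and 9:30 a.m. on days 9 and 16 and spun for 3 min to obtain serum. Cholesterol was measured by a modified Liebermann–Burchard reaction and triglyceride by kit. Values are % control ± SD; significance by Student's t test.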

Rattus norvegicus [4] = test: Compound was evaluated for the hypolipidemic activity at 20 mg/kg per day orally for 14 days on cholesterol content in rat VLDL; type: functional; details: route oral; summary of the method: as §1
[5] = target: Cholesterol 7-alpha-hydroxylase (Cytochrome P450 7A1) (Mus musculus, UniProt Q64505); test: In vivo effect on Cholesterol 7-alpha-hydroxylase activity in CF1 mice after 16 days at 40 mg/kg oral dose; type: functional, organism-based; parameters: dose 40 mg/kg, route oral; details: read-out: Control
Chain of Cholesterol 7-alpha-hydroxylase (Cytochrome P450 7A1) (Q64505 whole entry): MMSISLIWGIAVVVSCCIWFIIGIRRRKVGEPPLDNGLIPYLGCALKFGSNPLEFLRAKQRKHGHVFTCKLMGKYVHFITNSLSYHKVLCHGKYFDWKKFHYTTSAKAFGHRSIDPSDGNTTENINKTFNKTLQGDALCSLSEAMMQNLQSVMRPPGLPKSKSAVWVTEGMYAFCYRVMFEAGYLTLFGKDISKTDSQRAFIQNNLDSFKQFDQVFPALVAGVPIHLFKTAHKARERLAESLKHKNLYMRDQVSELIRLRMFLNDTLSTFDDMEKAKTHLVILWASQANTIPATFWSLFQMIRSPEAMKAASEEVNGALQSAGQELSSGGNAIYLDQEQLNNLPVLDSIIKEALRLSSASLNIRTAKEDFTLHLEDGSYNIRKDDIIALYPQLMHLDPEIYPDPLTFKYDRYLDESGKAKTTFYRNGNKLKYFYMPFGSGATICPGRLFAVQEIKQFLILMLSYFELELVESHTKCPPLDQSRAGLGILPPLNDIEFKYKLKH
Summary of the method: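 CF1 male mice are dosed orally at 10–60 mg/kg per day for 16 days, with 1% CMC as the control vehicle. Liver is homogenized at 10% in 0.25 M sucrose + 0.001 M EDTA, pH 7.2. Enzymes are assayed by literature methods, with Lowry protein. Activity is given as % of control (X ± SD, N = 6), with p from Student's t test.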

Mus musculus [6] = organism: Mus musculus; test: In Vitro evaluation for the CF1 liver enzyme activity on Acetyl-CoA carboxylase at concentration 50 uM; type: functional; summary of the method: as §2
[7] = target: T2, 3-hydroxy-3-methylglutaryl-coenzyme A reductase (Mus musculus) (UniProt Q01237); test: In Vitro evaluation for the CF1 liver enzyme activity on HMG-CoA reductase at concentration 50 uM; summary of the method: as §2
T2 sequence (whole entry): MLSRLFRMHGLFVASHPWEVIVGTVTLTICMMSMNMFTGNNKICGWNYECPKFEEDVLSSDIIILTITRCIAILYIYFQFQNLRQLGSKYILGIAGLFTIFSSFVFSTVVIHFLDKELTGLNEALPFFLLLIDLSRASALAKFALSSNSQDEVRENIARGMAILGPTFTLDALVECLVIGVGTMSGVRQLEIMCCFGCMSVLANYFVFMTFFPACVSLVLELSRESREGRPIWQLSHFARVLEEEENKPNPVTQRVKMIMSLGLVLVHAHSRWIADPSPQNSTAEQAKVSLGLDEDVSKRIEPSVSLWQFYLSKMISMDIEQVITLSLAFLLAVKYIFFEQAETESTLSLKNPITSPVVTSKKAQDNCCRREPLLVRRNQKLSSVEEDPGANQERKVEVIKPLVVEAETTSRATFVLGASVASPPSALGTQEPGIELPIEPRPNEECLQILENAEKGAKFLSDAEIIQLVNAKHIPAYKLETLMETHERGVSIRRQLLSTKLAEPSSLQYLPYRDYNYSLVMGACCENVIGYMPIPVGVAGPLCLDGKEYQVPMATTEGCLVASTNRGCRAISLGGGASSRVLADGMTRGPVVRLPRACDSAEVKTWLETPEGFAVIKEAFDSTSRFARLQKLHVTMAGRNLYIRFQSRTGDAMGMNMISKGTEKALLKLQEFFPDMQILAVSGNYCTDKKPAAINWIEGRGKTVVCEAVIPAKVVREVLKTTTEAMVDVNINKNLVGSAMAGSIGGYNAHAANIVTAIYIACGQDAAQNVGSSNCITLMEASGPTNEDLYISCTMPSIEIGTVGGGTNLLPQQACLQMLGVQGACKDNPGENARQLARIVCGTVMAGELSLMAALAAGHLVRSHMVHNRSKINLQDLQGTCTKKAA

Mus musculus [8] = organism: Mus musculus; test: In Vitro evaluation for the CF1 liver enzyme activity on Mitochondrial citrate exchange at concentration 50 uM; type: functional
Summary of the method: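 Mouse liver enzymes assayed in vitro on 10% homogenates of CF1 male mouse liver, with test drug added at 50–200 μM. Each enzyme follows a published procedure. Protein is measured by Lowry. Activity is given as % of untreated control (X ± SD, N = 6).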

In the case of `COc1ccc(C2C(=O)c3ccccc3C2=O)cc1` [ANISINDIONE], the Control (Rattus norvegicus [1]) is reported as 128%, the Control [2] is reported as 52% and the Control (Rattus norvegicus [3]) is reported as 74%. The Control (Rattus norvegicus [4]) was 88%, the activity at 384 h [5] was 55% and the Control (Mus musculus [6]) was 118%. The Control [7] was 107% and the Control (Mus musculus [8]) was 36%.
